Results taken from ChEMBL document CHEMBL1933045, “Fused thiophene derivatives as MEK inhibitors” (Bioorg Med Chem Lett, 2012).
In brackets after ≈: the same amount, converted by molar mass. Activity calls are given as the source filed them. No cut-off for these calls is given here.

Assays:
[1] = target: Dual specificity mitogen-activated protein kinase kinase; MEK1/2 (Homo sapiens, UniProt P36507+Q02750); experiment: Inhibition of human MEK using fluorescein-labelled Erk-tide as substrate after 20 mins by IMAP assay
How it was run: (§1)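 Values are means of two experiments, IC50 in nM.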

[2] = system: HT-29; experiment: Antiproliferative activity against human HT-29 cells; assay type: functional, cell-based; how it was run: as §1
[3] = Inhibition of Erk phosphorylation in human HT-29 cells; assay type: cell-based; how it was run: as §1
[4] = Aqueous solubility of the compound at pH 7.4; assay type: physicochemical
[5] = Intrinsic clearance in rat hepatocytes assessed per 10^6 cells; assay type: ADME, cell-based, Hepatocyte; details: read-out: CLH
[6] = system: Mus musculus; experiment: Inhibition of Erk phosphorylation in PMA-stimulated whole blood in nude mouse bearing human HT-29 cells at 50 mg/kg, po after 1 hr; assay type: functional, organism-based; design: dose 50 mg/kg
How it was run: (§2)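 Nude mice bearing HT-29 tumours, dosed p.o. with vehicle (0 h) or 50 mg/kg compound; pERK measured in PMA-stimulated whole blood at 1, 6 and 18 h post dose. Plasma drug by LC–MS/MS; significance versus vehicle by one-way ANOVA with Bonferroni post test.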

[7] = system: Mus musculus; experiment: Inhibition of Erk phosphorylation in human HT-29 cells xenografted in nude mouse at 50 mg/kg, po after 18 hrs
[8] = AUC (0 to last) in mouse at 10 mg/kg, po; assay type: ADME, organism-based; design: time 0 - last, dose 10 mg/kg, route oral; details: plasma
How it was run: (§3)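 Female nude mice, single oral dose 10 mg/kg; plasma drug levels measured over time; Cmax and AUClast derived.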

[9] = system: Mus musculus; experiment: Inhibition of Erk phosphorylation in PMA-stimulated whole blood in nude mouse bearing human HT-29 cells at 50 mg/kg, po after 18 hrs relative to control; assay type: functional; details: HT-29, Blood; how it was run: as §2
[10] = system: Mus musculus; experiment: Inhibition of Erk phosphorylation in PMA-stimulated whole blood in nude mouse bearing human HT-29 cells at 50 mg/kg, po after 6 hrs; assay type: functional, organism-based; design: dose 50 mg/kg; how it was run: as §2
[11] = Cmax in mouse at 10 mg/kg, po; assay type: ADME, organism-based; design: dose 10 mg/kg, route oral; details: in vivo; how it was run: as §3

Compound	IC50 [1] [nM]	IC50 [2] [nM]	IC50 [3] [nM]	also measured
CC1(C)CNC(=O)c2sc(Nc3ccc(I)cc3Cl)c(C(N)=O)c2C1	13	596	92	solubility ([4]; buffer): Insoluble
CC1(C)CNC(=O)c2sc(Nc3ccc(I)cc3F)c(C(=O)O)c2C1	14		978	
CC1(C)CNC(=O)c2sc(Nc3ccc(I)cc3Cl)c(C(=O)NCC[C@@H](O)CO)c2C1	200	12100	717	
CC1(C)CNC(=O)c2sc(Nc3ccc(I)cc3Cl)c(C(=O)N3CCNCC3)c2C1	456	1040	45	
CC1(C)CNC(=O)c2sc(Nc3ccc(I)cc3F)c(C(=O)NCCCO)c2C1	309	6210	140	
CCOC(=O)c1c(Nc2ccc(I)cc2F)sc2c1CC(C)(C)CNC2=O	305			
CC1(C)CNC(=O)c2sc(Nc3ccc(I)cc3F)c(C(=O)NC[C@H]3CCCN3)c2C1	42	120	22	
CC1(C)CNC(=O)c2sc(Nc3ccc(I)cc3F)c(C(=O)NOC[C@H](O)CO)c2C1	6	1580	51	
CC1(C)CNC(=O)c2sc(Nc3ccc(I)cc3F)c(C(=O)N[C@@H]3CCCNC3)c2C1	22	91	5	

More lines, main results first:

IC50 [1] [nM]	IC50 [2] [nM]	IC50 [3] [nM]	Compound	also measured
2617			CCOC(=O)c1c(Nc2ccc(I)cc2Cl)sc2c1CC(C)(C)CNC2=O	
9	896	76	CC1(C)CNC(=O)c2sc(Nc3ccc(I)cc3Cl)c(C(=O)NOC[C@H](O)CO)c2C1	
226	1630	224	CNC(=O)c1c(Nc2ccc(I)cc2Cl)sc2c1CC(C)(C)CNC2=O	
7	340	18	CC1(C)CNC(=O)c2sc(Nc3ccc(I)cc3F)c(C(=O)NOCCO)c2C1	
18	113	13	CC(C)(N)CNC(=O)c1c(Nc2ccc(I)cc2Cl)sc2c1CC(C)(C)CNC2=O	
946	8870	1540	CC1(C)CNC(=O)c2sc(Nc3ccc(I)cc3F)nc2C1	
9	158		CC1(C)CNC(=O)c2sc(Nc3ccc(I)cc3F)c(C(N)=O)c2C1	
8	54	9	CC1(C)CNC(=O)c2sc(Nc3ccc(I)cc3F)c(C(=O)N[C@@H]3CCNC3)c2C1	
28	710	43	CC1(C)CNC(=O)c2sc(Nc3ccc(I)cc3Cl)c(C(=O)NC[C@@H](O)CO)c2C1	
14	79	6	CC(C)(N)CNC(=O)c1c(Nc2ccc(I)cc2F)sc2c1CC(C)(C)CNC2=O	solubility ([4]; aqueous, read-out: solubility): 210 µM (≈ 114 µg/mL); hepatocyte CLint [5]: 2.6 µL/min/1e6 cells; inhibition [6]: Active; inhibition [7]: inactive; AUC(0-t) [8]: 1240 ng·h/mL; inhibition in vivo at 50 mg/kg [9]: 35%; inhibition [10]: Active; Cmax [11]: 323 ng/mL
